Screening data deposited in PubChem BioAssay by Broad Institute.
This is a sample that favours compounds with a hit; in the whole collection about 3.6% have one here.
PfHsp90 yeast 2 – reduces growth (ATP signal) of yeast expressing P. falciparum Hsp90. AID 504621. actives 0.32% (n = 310,000). S. cerevisiae expressing PfHsp90, BacTiter-Glo ATP, 48 h; yeast lacking PDR1 and PDR3 efflux regulators. inhibition, % at 9.4 µM;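 active means every replicate shows inhibition above about 80%, whatever the replicate mean, limit read from the data; inconclusive means mean inhibition reaches the set limit but some replicate falls short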;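 further: 0% = DMSO neutral controls and 100% = 20 µM radicicol positive controls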
Beta cell apopt – beta cell apoptosis inhibition. INS-1E cytokine-induced death, ATP luminescence, 48 h; percent of positive-control rescue, neutral wells zero. protection from apoptosis, % (test concentration not listed). actives 0.8% (n = 300,000). AID 435005;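 active means Every replicate reaches about 75%, or at least half do and their mean reaches it too, limit read from the data; inconclusive means At least half of replicates reach the limit but their mean does not; inactive means Under half of replicates reach the limit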;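 further: 0% = cytokine-treated negative control wells and 100% = positive control rescue; higher means more ATP so stronger rescue from cytokine killing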
CSC inhib – cancer stem cell inhibition; cancer stem cell-like cells viability, luminescence; inhibition, % at 7.5 µM; actives 1.1% (n = 300,000); in the data active means inhibition above about 75%; inconclusive means no clear call, values can overlap the other calls; tested in HMLE shEcad cells
T cruzi repl – blocks replication of Trypanosoma cruzi; inhibition, % (test concentration not listed); T. cruzi beta-gal in NIH3T3, luminescence, 90 h; actives 1.4% (n = 300,000);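 active means mean inhibition across valid replicates above about 55%, limit read from the data; inconclusive means mean below that limit but half or more replicates reach it; inactive means mean below it, under half of replicates reach it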;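 further: signal also drops with host cell toxicity which is not excluded here; 0% = plate median of DMSO wells and 100% = zero luminescence signal; higher percent means less beta-gal luminescence so fewer parasites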
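Incubation – ≥90 h infection period, 3 h prior cell attachment · System – NIH/3T3 fibroblasts plus reporter T. cruzi · Doses – compound pinned at 50 nL/well, DMSO · Read-out basis – percent inhibition of parasite-derived β-gal signal · Signal – luminescent β-galactosidase signal after 60 min lysis · Also added – 5000 T. cruzi trypomastigotes/well · Medium – Low-serum DMEM with 2% FBS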
HIF act – HIF pathway transcriptional activation | actives 0.32% (n = 300,000) | AID 1910 | activation, % at 7.5 µM (by protocol) | U2OS HRE-luciferase reporter, luminescence; normalized: DMSO 0%, desferrioxamine 100%;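 active means mean activation of at least 10% of the iron chelator positive control signal, with at least half of replicates also reaching 10%; inconclusive means mean and replicate majority disagree about reaching 10%; inactive means mean and most replicates under 10%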
SKKanGAS inh – blocks kanamycin growth of S. pyogenes SKKanGAS strain; actives 1.3% (n = 300,000); BacTiter-Glo, 6 h; inhibition, % at 7.5 µM;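 active means mean replicate score, as percent of positive control median, at least 50; inconclusive means mean below 50 but one replicate at or above 50; inactive means mean and every replicate below 50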;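 further: strain carries kanamycin resistance gene driven by streptokinase promoter and grows in 40 µg/ml kanamycin; loss of luminescence reflects streptokinase promoter inhibition or plain growth inhibition; 0% = median of DMSO wells and 100% = positive control at its reference dose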
The depositor's hits bear a star; ? = inconclusive; · = not tested or not shown.

SMILES	PfHsp90 yeast 2	Beta cell apopt	CSC inhib	T cruzi repl	HIF act	SKKanGAS inh
CCOc1cc(C=NN2CCCCCC2)ccc1O	-16	·	·	·	·	·
COc1cc(OC)c(OC)cc1CN1CCCC(C(=O)c2ccccc2SC)C1 (centres undefined)	-47	4	-1	56*	1	-3
CC(=O)NC(=S)Nc1ccc(S(=O)(=O)N(C)Cc2ccccc2)cc1	-6	2	6	68*	0	5
FC(F)(F)c1cnc(N2CCN(C(=S)NCc3ccccc3)CC2)c(Cl)c1	-29	-3	23	-4	45*	32
Cc1nn(-c2ccc(F)cc2)c2nc(N)c(C#N)c(-c3ccc(O)c(O)c3)c12	-9	-2	31	59*	-3	39
Clc1cccc(-c2nc(NCCCN3CCOCC3)c3ccccc3n2)c1	24	-2	91*	8	-1	14
COc1ccc(NC(=S)N=Nc2c(O)[nH]c3ccccc23)cc1	11	22	52	48	2	95*
O=C(CCl)Nc1cccc(Oc2ccccc2)c1	-11	-8	-8	56*	-1	13
COc1ccccc1C(=O)NCCC(=O)Nc1ccc(S(=O)(=O)N2CC(C)CC(C)C2)cc1 (centres undefined)	18	-1	4	·	·	·
Nc1nc(=S)ss1	-3	·	·	·	·	·
Cc1cccc(NC(=S)/N=C(\N)Nc2nc(C)c3cc(C)ccc3n2)c1	-20	-13	41	31	1	38
CNc1ccccc1C(C)(C)c1cc(-c2cc(C)cc(C)c2)no1	34	3	97*	11	0	7
Cc1cccn2c(=O)c3cc(C(=O)NCCc4ccccc4)c(=N)n(Cc4ccco4)c3nc12	-34	15	12	53	-1	7
O=C(O)CN1C(=O)/C(=C\c2cc(Br)ccc2OCc2ccccc2Cl)SC1=S	-1	0	97*	15	0	95*
Cn1cc(C(=O)N/N=C/c2c(O)ccc3ccccc23)ccc1=O	-8	93*	94*	37	88*	-5
Cc1nn(-c2ccccc2)c2c1C(c1ccc(Cl)cc1)N(c1ccccc1)C(=O)N2 (centres undefined)	-17	-3	2	14	0	19
COc1cc(/C=N/NC(=O)c2cc(C3CC3)[nH]n2)ccc1O	-74	5	1	-2	0	-6
CCc1ccc(C2=NNC(=Nc3cccc(S(=O)(=O)N(C)C)c3)SC2)cc1	-3	120*	10	41	0	18
Cn1c(NCc2ccco2)nc2c1c(=O)n(Cc1ccc(Cl)c(Cl)c1)c(=O)n2C	-9	7	23	·	0	59*
COc1ccc(/C=N/NC(=O)c2cc(C(C)(C)C)[nH]n2)cc1COc1ccc(F)cc1F	·	4	40	2	-1	61*
COc1cc(CN(C2CC2)S(=O)(=O)c2ccccc2Br)cc(OC)c1	11	·	·	·	·	·
COc1ccc(NC(=S)NCc2cccnc2)cc1OC	-22	-18	-15	6	-1	0
OC(COCc1ccco1)CN1CCN(C(c2ccccc2)c2ccccc2)CC1 (centres undefined)	-6	-4	5	22	0	-2
O=C(c1ccco1)c1nnn(Cc2ccccc2)c1-c1ccccc1	-12	4	78*	15	0	4
CN=c1c([N+](=O)[O-])nn(-c2ccc3c(c2)OCCO3)n1O	-12	34	1	61*	1	10
SMILES	PfHsp90 yeast 2	Beta cell apopt	CSC inhib	T cruzi repl	HIF act	SKKanGAS inh
O=C(Nc1nnc(-c2ccco2)o1)c1ccc2ccccc2c1	-18	·	11	-6	0	92*
COc1cccc(Nc2nc(-c3ccc(O)cc3)cs2)c1	·	7	117*	25	2	4
Fc1ccc(OCCCn2ccnc2)cc1	-30	-3	-8	-19	1	4
COc1ccc(CN2CCC(CO)(CCOc3ccccc3)CC2)cc1C	5	·	·	25	0	-4
Cc1nnc(SCC(=O)NCC2CCCO2)n1Cc1ccccc1 (centres undefined)	-14	1	·	·	·	·
CC(=O)OCC1=C(C(=O)O)N2C(=O)C(NC(=O)C(C)Cn3nc(C)c(Cl)c3C)C2SC1 (centres undefined)	-4	-2	-11	-15	2	101*
Cc1cccc(-c2noc(-c3ccc4c(c3)OCO4)n2)c1	-27	4	3	0	-1	1
O=c1c2c3c(sc2nc(NCCOCCO)n1Cc1ccco1)CCCCC3	21	-1	-10	·	1	27
Fc1cccc(/C=N/Nc2nccnc2Cl)c1	13	42	58	-10	78*	18
S=C(c1cn(CCOc2cccc3ccccc23)c2ccccc12)N1CCCC1	-26	105*	4	40	0	20
COc1cc(CNCc2c[nH]c3ccccc23)cc(OC)c1	-52	20	·	78*	-1	-3
O=[N+]([O-])c1nn(-c2cccc(Cl)c2)n(O)c1=NCc1cccnc1	-30	2	-2	16	0	-6
CC(=O)Nc1ccc(C(=O)Nc2nc(-c3ccccn3)cs2)cc1	13	16	17	19	0	6
C(=N\Nc1nc2ccccc2[nH]1)/c1cccc2nccnc12	-10	72	27	13	47*	-3
CC(C)c1ccc(O)c(NC(=O)c2ncn[nH]2)c1	-25	-4	0	-19	0	·
CC(=O)NC(=S)Nc1ccc(NC(=S)NC(=O)/C=C/c2ccco2)cc1	4	21	6	-5	2	83*
Nc1ncnc2c1ncn2[C@@H]1O[C@H](CNC(=O)[C@@H]2CCCN2S(=O)(=O)c2ccc(F)cc2)[C@@H](O)[C@H]1O	16	·	·	·	·	·
CC(C)C(=O)NC(=S)Nc1ccc(S(=O)(=O)N(C)Cc2ccccc2)cc1	16	4	42	·	·	2
Cc1ccc(Cn2cc(/C=N/NC(=O)Cc3nnc(NC(=O)c4ccc(C)cc4)s3)c3ccccc32)cc1	-2	11	-2	-9	0	58*
O=C(CCl)N(c1ccccc1)C1CCCCC1	-13	107*	-16	65*	-8	-6
CCOC(=O)Cc1cc(=O)n2[nH]c(C(C)(C)C)cc2n1	8	-2	-12	-6	-1	-14
CC(C)Cc1nc2oc3c(Cl)ncnc3c2c2c1CCCC2	-4	3	76*	-3	0	-11
